Key:
[1] = Selectivity measured as log[1/Ki(Lactobacillus casei DHFR)]-log[1/Ki(chicken liver DHFR)]
Method in brief: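 Selectivity index calculated as log(1/Ki) for L. casei DHFR minus log(1/Ki) for chicken liver DHFR. Both Ki values came from stopped-flow 340 nm NADPH-oxidation assays, with jackknife estimation.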

Dihydrofolate reductase [2] = molecular target: Dihydrofolate reductase (Lactobacillus casei, UniProt P00381); test: Inhibition of Dihydrofolate reductase from Lactobacillus casei; set-up: species or system Lacticaseibacillus casei
Method in brief: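 L. casei DHFR, from lyophilized powder, dissolved to about 0.5 unit/mL in 0.05 M Tris pH 7.20 with 50 mM mercaptoethanol and stored at −20 °C. Dihydrofolate and NADPH solutions kept at 0 °C. Inhibitors in DMSO, final ≤0.5%. Stopped-flow spectrophotometry at 340 nm followed NADPH oxidation and dihydrofolate reduction. Ki with 95% confidence limits by jackknife.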

Dihydrofolate reductase [3] = molecular target: T1, Dihydrofolate reductase (Gallus gallus, UniProt P00378); test: Inhibition of chicken liver Dihydrofolate reductase (dihydrofolate reductase)
T1 sequence (P00378 whole entry): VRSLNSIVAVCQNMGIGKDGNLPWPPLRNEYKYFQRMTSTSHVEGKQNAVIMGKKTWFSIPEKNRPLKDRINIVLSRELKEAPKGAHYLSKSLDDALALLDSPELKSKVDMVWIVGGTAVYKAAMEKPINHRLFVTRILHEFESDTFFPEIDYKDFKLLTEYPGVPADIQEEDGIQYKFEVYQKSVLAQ
Method in brief: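 Chicken liver DHFR vial (0.19 unit/mL) dissolved in 24 mL of 200 μM NADPH. Inhibitors in DMSO, final ≤0.5%. Activity with and without inhibitor read at 340 nm by stopped-flow spectrophotometry as NADPH is oxidized and dihydrofolate reduced.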

Sequence of Dihydrofolate reductase (Lactobacillus casei, UniProt P00381) (P00381 whole entry): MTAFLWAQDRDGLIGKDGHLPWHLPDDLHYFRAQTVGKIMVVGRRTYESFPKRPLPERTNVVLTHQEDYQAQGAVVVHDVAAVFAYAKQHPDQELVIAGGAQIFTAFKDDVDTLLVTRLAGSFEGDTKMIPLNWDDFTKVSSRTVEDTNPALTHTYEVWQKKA

SMILES	Selectivity index [1]	Ki (Dihydrofolate reductase [2])	Ki (Dihydrofolate reductase [3])
CCOc1ccccc1Cc1cnc(N)nc1N	0.09	20 µM	–
C=CCOc1ccccc1Cc1cnc(N)nc1N	0.2	13.5 µM	21.4 µM
CS(=O)(=O)Oc1ccccc1Cc1cnc(N)nc1N	-0.57	85.1 µM	22.9 µM
NC(=O)COc1ccccc1Cc1cnc(N)nc1N	-0.37	79.4 µM	33.9 µM
COCc1ccccc1Cc1cnc(N)nc1N	0.15	28.2 µM	39.8 µM
Nc1ncc(Cc2ccccc2Cl)c(N)n1	0.26	9.55 µM	17.4 µM
Nc1ncc(Cc2ccccc2O)c(N)n1	-0.09	110 µM	89.1 µM
COc1ccccc1Cc1cnc(N)nc1N	0.46	10 µM	28.8 µM
Nc1ncc(Cc2ccccc2I)c(N)n1	-0.12	11.5 µM	8.71 µM
Nc1ncc(Cc2ccccc2Br)c(N)n1	0.09	10 µM	12.3 µM
Nc1ncc(Cc2ccccc2)c(N)n1	0.49	–	–
CCCCCCOc1ccccc1Cc1cnc(N)nc1N	-1.1	100 µM	7.94 µM
CCCCOc1ccccc1Cc1cnc(N)nc1N	-0.61	35.5 µM	–
COc1cccc(Cc2cnc(N)nc2N)c1	1.48	–	–
Nc1ncc(Cc2ccccc2F)c(N)n1	0.66	9.55 µM	43.7 µM
Nc1ncc(Cc2ccccc2OCc2ccccc2)c(N)n1	-0.3	18.2 µM	9.12 µM
Cc1ccccc1Cc1cnc(N)nc1N	0.49	9.55 µM	–

Reference: ChEMBL document CHEMBL1131154, “Quantitative structure-activity relationships of 2, 4-diamino-5-(2-X-benzyl)pyrimidines versus bacterial and avian dihydrofolate reductase” (J Med Chem, 1998)
